Measurements taken from ChEMBL document CHEMBL1687913, “Structure-activity relationship, conformational and biological studies of temporin L analogues” (J Med Chem, 2011).
Values after ≈ are worked out from the molar mass of the structure shown. Where a SMILES comes first, the peptide text is derived from it. [ ]: non-standard residue; d: D form. Orn = NCCC[C@H](N)C(=O)O

Assays:
[1] = Toxicity in human erythrocytes assessed as hemolysis at 3 uM after 40 mins; assay type: cell-based, Erythrocyte; details: read-out: Activity
Method in brief: (§1)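 Human red blood cells suspended in 0.9% (w/v) NaCl and incubated 40 min at 37 °C with gentle mixing with serial 2-fold peptide dilutions (peptide predissolved in 20% ethanol). Spun 5 min at 900g; supernatant read at 415 nm. Cells lysed in distilled water set the 100% lysis reference.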

Acinetobacter junii = experiment: Antibacterial activity against […] Acinetobacter junii RT-4 after 18 to 20 hrs by microbroth dilution method; assay type: functional
Method in brief: (§2)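 CLSI microbroth dilution, adapted. Mid-log bacteria, 2 × 10^6 CFU/mL in Mueller-Hinton broth, mixed 1:1 with MH broth holding peptide in serial 2-fold dilutions in 20% ethanol (0.75-48 μM). Incubated 18-20 h at 37 °C; growth read as A600. MIC is the lowest concentration giving 100% growth inhibition.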

Pseudomonas aeruginosa [2] = experiment: Antibacterial activity against Pseudomonas aeruginosa ATCC 27853 after 18 to 20 hrs by microbroth dilution method; assay type: functional; method in brief: as §2
Saccharomyces cerevisiae = experiment: Antifungal activity against Saccharomyces cerevisiae after 18 to 20 hrs by microbroth dilution method; assay type: functional
Method in brief: (§3)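 Yeasts tested by adapted CLSI microbroth dilution in Winge medium. Peptide given in serial 2-fold dilutions (0.75-48 μM, made in 20% ethanol). Incubation 18-20 h at 30 °C, read at A600. MIC taken as the concentration giving complete (100%) growth inhibition.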

Staphylococcus capitis = experiment: Antibacterial activity against Staphylococcus capitis after 18 to 20 hrs by microbroth dilution method; assay type: functional; method in brief: as §2
[3] = Toxicity in human erythrocytes assessed as hemolysis at 1.5 uM after 40 mins; assay type: cell-based, Erythrocyte; details: read-out: Activity; method in brief: as §1
Staphylococcus aureus [4] = experiment: Antibacterial activity against Staphylococcus aureus ATCC 25923 after 18 to 20 hrs by microbroth dilution method; assay type: functional; method in brief: as §2
Staphylococcus aureus [5] = experiment: Antibacterial activity against Staphylococcus aureus Cowan I after 18 to 20 hrs by microbroth dilution method; assay type: functional; method in brief: as §2
Streptococcus pyogenes = experiment: Antibacterial activity against Streptococcus pyogenes ATCC 21547 after 18 to 20 hrs by microbroth dilution method; assay type: functional; method in brief: as §2
Pseudomonas aeruginosa [6] = experiment: Antibacterial activity against Pseudomonas aeruginosa ATCC 15692 after 18 to 20 hrs by microbroth dilution method; assay type: functional; method in brief: as §2
[7] = Toxicity in human erythrocytes assessed as hemolysis at 6 uM after 40 mins; assay type: cell-based, Erythrocyte; details: read-out: Activity; method in brief: as §1
Priestia megaterium = experiment: Antibacterial activity against Bacillus megaterium Bm11 after 18 to 20 hrs by microbroth dilution method; assay type: functional; method in brief: as §2
Enterococcus faecalis = experiment: Antibacterial activity against Enterococcus faecalis ATCC 29212 after 18 to 20 hrs by microbroth dilution method; assay type: functional; method in brief: as §2
[8] = tested on: Yersinia pseudotuberculosis; experiment: Antibacterial activity against Yersinia pseudotuberculosis YPIII after 18 to 20 hrs by microbroth dilution method; assay type: functional
Method in brief: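 Broth microdilution adapted from CLSI. Mid-log bacteria at 2 × 10^6 CFU/mL in Mueller-Hinton broth were mixed 1:1 with MH broth containing peptide in serial 2-fold dilutions (peptide in 20% ethanol), 0.75-48 μM. Plates were incubated 18-20 h at 37 °C and growth was read as A600. MIC is the concentration giving 100% growth inhibition.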

Candida albicans = experiment: Antifungal activity against Candida albicans ATCC 10231 after 18 to 20 hrs by microbroth dilution method; assay type: functional; method in brief: as §3
[9] = Toxicity in human erythrocytes assessed as hemolysis at 12 uM after 40 mins; assay type: cell-based, Erythrocyte; details: read-out: Activity; method in brief: as §1
[10] = tested on: Schizosaccharomyces pombe; experiment: Antifungal activity against Schizosaccharomyces pombe after 18 to 20 hrs by microbroth dilution method; assay type: functional; method in brief: as §3
Pseudomonas syringae = experiment: Antibacterial activity against Pseudomonas syringae pv tobaci after 18 to 20 hrs by microbroth dilution method; assay type: functional; method in brief: as §2
Acinetobacter baumannii = experiment: Antibacterial activity against Acinetobacter baumannii ATCC 19606 after 18 to 20 hrs by microbroth dilution method; assay type: functional; method in brief: as §2
[11] = Toxicity in human erythrocytes assessed as hemolysis at 24 uM after 40 mins; assay type: cell-based, Erythrocyte; details: read-out: Activity; method in brief: as §1
[12] = tested on: Staphylococcus epidermidis; experiment: Antibacterial activity against Staphylococcus epidermidis ATCC 12228 after 18 to 20 hrs by microbroth dilution method; assay type: functional; method in brief: as §2
Escherichia coli [13] = experiment: Antibacterial activity against Escherichia coli D21 after 18 to 20 hrs by microbroth dilution method; assay type: functional; method in brief: as §2
Escherichia coli [14] = experiment: Antibacterial activity against Escherichia coli ATCC 25922 after 18 to 20 hrs by microbroth dilution method; assay type: functional; method in brief: as §2

CC[C@H](C)[C@H](NC(=O)[C@H](CCCN)NC(=O)CNC(=O)[C@H](CC(C)C)NC(=O)[C@H](Cc1ccccc1)NC(=O)[C@H](CCCCN)NC(=O)[C@H](CO)NC(=O)[C@H](Cc1ccccc1)NC(=O)[C@H](Cc1c[nH]c2ccccc12)NC(=O)[C@@H]1CCCN1C(=O)[C@@H](NC(=O)[C@@H](N)Cc1ccccc1)C(C)C)C(=O)N[C@@H](CC(C)C)C(N)=O (H-FVPWFSKFLG[Orn]IL-NH2)
hemolysis at 40 min, 3 µM [1]: 1%
MIC (Acinetobacter junii): 6 µM (≈ 9.4 µg/mL)
MIC (Pseudomonas aeruginosa [2]): 48 µM (≈ 75.2 µg/mL)
MIC (Saccharomyces cerevisiae): 6 µM (≈ 9.4 µg/mL)
MIC (Staphylococcus capitis): 6 µM (≈ 9.4 µg/mL)
hemolysis at 40 min, 1.5 µM [3]: 0.7%
MIC (Staphylococcus aureus [4]): 12 µM (≈ 18.8 µg/mL)
MIC (Staphylococcus aureus [5]): 3 µM (≈ 4.7 µg/mL)
MIC (Streptococcus pyogenes): 6 µM (≈ 9.4 µg/mL)
MIC (Pseudomonas aeruginosa [6]): 48 µM (≈ 75.2 µg/mL)
hemolysis at 40 min, 6 µM [7]: 2%
MIC (Priestia megaterium): 6 µM (≈ 9.4 µg/mL)
MIC (Enterococcus faecalis): 12 µM (≈ 18.8 µg/mL)
MIC [8]: 6 µM (≈ 9.4 µg/mL)
MIC (Candida albicans): 6 µM (≈ 9.4 µg/mL)
hemolysis at 40 min, 12 µM [9]: 12%
MIC [10]: 12 µM (≈ 18.8 µg/mL)
MIC (Pseudomonas syringae): 12 µM (≈ 18.8 µg/mL)
MIC (Acinetobacter baumannii): 12 µM (≈ 18.8 µg/mL)
hemolysis at 40 min, 24 µM [11]: 72%
MIC [12]: 6 µM (≈ 9.4 µg/mL)
MIC (Escherichia coli [13]): 24 µM (≈ 37.6 µg/mL)
MIC (Escherichia coli [14]): 12 µM (≈ 18.8 µg/mL)

CC[C@H](C)[C@H](NC(=O)[C@H](CCCCN)NC(=O)CNC(=O)[C@H](CC(C)C)NC(=O)[C@H](Cc1ccccc1)NC(=O)[C@H](CCCCN)NC(=O)[C@H](CO)NC(=O)[C@H](Cc1ccccc1)NC(=O)[C@H](Cc1c[nH]c2ccccc12)NC(=O)[C@H](CCC(N)=O)NC(=O)[C@@H](NC(=O)[C@@H](N)Cc1ccccc1)C(C)C)C(=O)N[C@@H](CC(C)C)C(N)=O (H-FVQWFSKFLGKIL-NH2)
hemolysis at 40 min, 3 µM [1]: 5%
MIC (Acinetobacter junii): 6 µM (≈ 9.67 µg/mL)
MIC (Pseudomonas aeruginosa [2]): 48 µM (≈ 77.4 µg/mL)
MIC (Saccharomyces cerevisiae): 6 µM (≈ 9.67 µg/mL)
MIC (Staphylococcus capitis): 6 µM (≈ 9.67 µg/mL)
hemolysis at 40 min, 1.5 µM [3]: 2.6%
MIC (Staphylococcus aureus [4]): 6 µM (≈ 9.67 µg/mL)
MIC (Staphylococcus aureus [5]): 12 µM (≈ 19.3 µg/mL)
MIC (Streptococcus pyogenes): 6 µM (≈ 9.67 µg/mL)
MIC (Pseudomonas aeruginosa [6]): 24 µM (≈ 38.7 µg/mL)
hemolysis at 40 min, 6 µM [7]: 14%
MIC (Priestia megaterium): 3 µM (≈ 4.84 µg/mL)
MIC (Enterococcus faecalis): 12 µM (≈ 19.3 µg/mL)
MIC [8]: 6 µM (≈ 9.67 µg/mL)
MIC (Candida albicans): 12 µM (≈ 19.3 µg/mL)
hemolysis at 40 min, 12 µM [9]: 59%
MIC [10]: 6 µM (≈ 9.67 µg/mL)
MIC (Pseudomonas syringae): 24 µM (≈ 38.7 µg/mL)
MIC (Acinetobacter baumannii): 6 µM (≈ 9.67 µg/mL)
hemolysis at 40 min, 24 µM [11]: 100%
MIC [12]: 6 µM (≈ 9.67 µg/mL)
MIC (Escherichia coli [13]): 24 µM (≈ 38.7 µg/mL)
MIC (Escherichia coli [14]): 12 µM (≈ 19.3 µg/mL)

CC[C@H](C)[C@H](NC(=O)[C@H](CCCN)NC(=O)CNC(=O)[C@H](CC(C)C)NC(=O)[C@H](Cc1ccccc1)NC(=O)[C@H](CCCCN)NC(=O)[C@H](CO)NC(=O)[C@H](Cc1ccccc1)NC(=O)[C@H](Cc1c[nH]c2ccccc12)NC(=O)[C@H](CCC(N)=O)NC(=O)[C@@H](NC(=O)[C@@H](N)Cc1ccccc1)C(C)C)C(=O)N[C@@H](CC(C)C)C(N)=O (H-FVQWFSKFLG[Orn]IL-NH2)
hemolysis at 40 min, 3 µM [1]: 7%
MIC (Acinetobacter junii): 12 µM (≈ 19.2 µg/mL)
MIC (Pseudomonas aeruginosa [2]): 24 µM (≈ 38.4 µg/mL)
MIC (Saccharomyces cerevisiae): 12 µM (≈ 19.2 µg/mL)
MIC (Staphylococcus capitis): 3 µM (≈ 4.79 µg/mL)
hemolysis at 40 min, 1.5 µM [3]: 3%
MIC (Staphylococcus aureus [4]): 3 µM (≈ 4.79 µg/mL)
MIC (Staphylococcus aureus [5]): 1.5 µM (≈ 2.4 µg/mL)
MIC (Streptococcus pyogenes): 24 µM (≈ 38.4 µg/mL)
MIC (Pseudomonas aeruginosa [6]): 24 µM (≈ 38.4 µg/mL)
hemolysis at 40 min, 6 µM [7]: 22%
MIC (Priestia megaterium): 1.5 µM (≈ 2.4 µg/mL)
MIC (Enterococcus faecalis): 6 µM (≈ 9.59 µg/mL)
MIC [8]: 3 µM (≈ 4.79 µg/mL)
MIC (Candida albicans): 6 µM (≈ 9.59 µg/mL)
hemolysis at 40 min, 12 µM [9]: 62%
MIC [10]: 12 µM (≈ 19.2 µg/mL)
MIC (Pseudomonas syringae): 12 µM (≈ 19.2 µg/mL)
MIC (Acinetobacter baumannii): 12 µM (≈ 19.2 µg/mL)
hemolysis at 40 min, 24 µM [11]: 89%
MIC [12]: 3 µM (≈ 4.79 µg/mL)
MIC (Escherichia coli [13]): 12 µM (≈ 19.2 µg/mL)
MIC (Escherichia coli [14]): 12 µM (≈ 19.2 µg/mL)
